# High-throughput results as filed in PubChem BioAssay.
# B2AR ag = agonists of human beta-2 adrenergic receptor inducing internalization; P07550; Am2.2-beta2AR cells, FAP receptor internalization, flow cytometry; response, % (no concentration beside the values); 0.43% of 340,000 active; AID 504454;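 active = response above a set limit, near 3 SD of response in nonfluorescent compounds, cut at about 42% in these data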
# MBD2 inh = inhibitors of human MBD2 binding to methylated oligonucleotide | Q9UBB5 | TR-FRET | inhibition, % at 4.4 µM | 0.31% of 370,000 active | AID 686964; in the data active = inhibition above about 13%
# Target sequence (Q9UBB5 whole entry, looked up): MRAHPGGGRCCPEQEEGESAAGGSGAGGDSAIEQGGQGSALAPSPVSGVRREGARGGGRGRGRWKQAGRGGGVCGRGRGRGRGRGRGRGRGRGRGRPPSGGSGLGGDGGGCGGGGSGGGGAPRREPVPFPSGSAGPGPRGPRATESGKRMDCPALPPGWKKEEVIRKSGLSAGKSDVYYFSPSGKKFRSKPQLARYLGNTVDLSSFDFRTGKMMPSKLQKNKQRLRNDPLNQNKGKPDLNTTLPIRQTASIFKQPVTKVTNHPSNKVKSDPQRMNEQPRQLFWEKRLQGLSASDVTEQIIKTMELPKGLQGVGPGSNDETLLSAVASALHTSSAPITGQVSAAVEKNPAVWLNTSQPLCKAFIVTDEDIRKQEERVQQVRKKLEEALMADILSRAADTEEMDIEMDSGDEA
# UHRF1 MBD2 ctr = blocks human UHRF1 binding to methylated DNA. Q96T88. 0.75% of 370,000 active. inhibition, % at 4.4 µM. UHRF1 binding to methylated oligo, TR-FRET. AID 687016; in the data active = inhibition above about 21%;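 note: UHRF1 SRA domain binding a hemimethylated CpG hairpin DNA probe; 0% = median of test compound wells and 100% = reference inhibitor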
# ABHD5 PLIN5 PPI = blocks binding of human ABHD5 to perilipin-5 | Q00G26+Q8WTS1 | Split G. princeps luciferase complementation, luminescence, 4 h | inhibition, % at 4 µM | 0.78% of 360,000 active;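 active = inhibition above the mean inhibition across every tested compound plus 3 SD, cut at about 22% in these data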;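 note: 0% = DMSO only wells and the 100% control is not disclosed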
# Arrestin-AP2 inh = inhibitors of human beta-arrestin and AP2 interaction; inhibition, % at 10 µM; 0.31% of 340,000 active; FITC-arrestin peptide / GST-AP2 beads, flow cytometry; AP2 beta2 appendage carries R879A mutation;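 active = inhibition above a set limit, near 3 SD of compounds lacking own fluorescence, cut at about 54% in these data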;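 note: plate controls were DMSO wells for no effect and 5 µM unlabelled arrestin peptide for full effect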
#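 Measured by: flow cytometry, FL1 (488/535 nm); Material: AP2 appendage R879A on GSH beads; Evaluation: percent response; Timing: pre-incubation 12 min, peptide binding 1 h, room temperature; Also added: 50 nM FITC-arrestin peptide; Medium: PBS with 0.05% Tween 20 and 0.1% BSA.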
# Rin1-Abl PPI inh = blocks binding of human Rin1 to Abl; P00519+Q13671; TR-FRET Rin1/Abl binding, biochemical; inhibition, % at 7.35 µM; 0.4% of 360,000 active; in the data active = inhibition above about 5%, passing the limit was not always enough
# Starred values were filed as active, the others as inactive; · = no result given; ! = a repeat was not active. Only some compounds are listed: those with a hit (about 2.5% of all), similar ones and a draw of the others.
SMILES,B2AR ag,MBD2 inh,UHRF1 MBD2 ctr,ABHD5 PLIN5 PPI,Arrestin-AP2 inh,Rin1-Abl PPI inh
CN(C)CC(CCC(CN(C)C)C(=O)c1ccccc1)C(=O)c1ccccc1 (centres undefined),40.8,·,·,41.4*,6.5,-0.3
CN(C(=O)CCc1nnc(CCCCc2ccccc2)o1)C1CC(C)(C)NC(C)(C)C1,12.9,7.0,45.6*,2.9,25.0,2.8
C[C@@H]1CN([C@@H](C)CO)C(=O)c2cccc(NC(=O)C3CCCCC3)c2O[C@@H]1CN(C)Cc1ccc(Cl)c(Cl)c1,1.1,2.5,6.1,8.9,·,-0.2
CC(C)N(CC#CCC1(O)c2ccccc2-c2ccccc21)CCO,1.6,12.0,28.1*,-1.9,12.6,3.3
CC(C)(C)Cc1c(-c2cccc(Cl)c2)nc2ccc(Cl)cn12,·,6.9,23.5*,-2.4,·,4.8
CC(=O)c1cc(-c2ccccc2S(=O)(=O)NC(C)(C)C)c(=O)n2c1CCC2,·,-6.8,-0.8,·,·,·
Cc1ccc(OCc2nnc(SCC(=O)Nc3ccc(S(N)(=O)=O)cc3)n2-c2ccc(Cl)cc2)cc1,·,-1.1,-0.5,·,·,·
Cc1ccccc1C(OCCN(C)C)c1ccccc1 (centres undefined),5.1,-6.5,-5.1,26.7*!,3.6,0.2
COc1ccc(C(=O)COC(=O)CCC(=O)c2cccs2)cc1,0.8,-0.8,-0.5,3.4,2.1,0.7
O=C(Cn1ncc(Cl)c(Cl)c1=O)N1CCc2ccccc21,54.1*,-0.2,-1.5,5.5,-0.2,-1.6
CC(=O)c1cc(-c2cccc(Cl)c2O)c(=O)n2c1CCC2,·,1.8,4.2,·,·,·
CCC(NC(=O)c1ccc2c(ccn2Cc2cccc(-c3ccc(C(=O)O)cc3)c2)c1)c1ccccc1 (centres undefined),·,3.2,4.6,·,·,·
COc1cc(C(=O)N2CCN(S(=O)(=O)c3cccs3)CC2)cc(OC)c1C,1.2,7.3,23.7*,0.2,3.3,1.0
O=C(NCCc1ccccc1F)c1ccc2c(c1)ncn2C1CCCCC1,·,-0.8,-0.5,·,·,·
O=C1CCC[C@H]2C[C@H](NCc3cccs3)CC[C@]23CCCN13,·,-7.3,-5.0,·,·,·
Oc1cc(-c2cccnc2)cc2cccnc12,-3.7,-0.3,-11.8,1.3,4.2,3.9
Cc1c(C(=O)Nc2ccccc2N2CCN(C)CC2)oc2ccc(F)cc12,9.9,-2.9,-0.8,22.0*,38.0,1.0
O=C(OC1CCOC1=O)c1ccc(S(=O)(=O)N2CCCCCC2)cc1 (centres undefined),6.4,0.4,-1.2,-0.2,24.4,1.9
Cc1nn(C)c(C)c1N1C(=O)c2cccc3c(Br)ccc(c23)C1=O,11.9,0.0,21.7*,0.4,5.2,-9.4
CCOc1ncccc1C(=O)N1CCN(C(=O)c2ccccc2)CC1,6.8,12.8,21.0*,15.0,-8.7,-0.7
CN(C)Cc1ccccc1Cc1ccccc1,0.6,0.0,1.2,-1.8,24.0,-0.8
COC(=O)[C@]12C[C@H](CC(=O)N3CCCCC3)C(=O)N(Cc3cccc4ccccc34)C1=C[C@H](C(C)(C)C)O[C@@H]2C,·,0.1,-0.8,·,·,·
COc1cccc2c1C(=O)c1c(O)c3c(c(O)c1C2=O)C[C@@](O)(C(=O)CO)C[C@@H]3OC1CC(N)C(O)C(C)O1 (some centres undefined),-105.9,111.8*,95.1*,4.8,24.8,-10.2
O=C(/C=C/c1ccccc1)Oc1ccc(C(=S)N2CCOCC2)cc1,0.7,11.6,28.3*,7.5,27.1,4.1
N#CC(C#N)=Cc1cccn1-c1ccc(C(=O)O)cc1,2.8,12.3,42.5*,10.2,7.1,2.4
SMILES,B2AR ag,MBD2 inh,UHRF1 MBD2 ctr,ABHD5 PLIN5 PPI,Arrestin-AP2 inh,Rin1-Abl PPI inh
CCOc1ccc2nc(S(=O)(=O)NC(=O)C3(C)CCN3C(=O)c3c(C)noc3C)sc2c1 (centres undefined),·,0.1,0.6,-5.3,·,-20.1
CSc1nnc(-c2cccc(NC(=O)c3ccccc3)c2)n1C,-3.1,-3.1,25.8*,1.1,0.4,2.2
Cc1cccc(-c2cccc3c4c([nH]c23)[C@@H]2C[C@H](N(C)C(=O)NC3CCCCC3)[C@H]([C@H](C)O)C(=O)N2CC4)c1,·,4.1,1.6,·,·,·
COc1ccc2cc3c(nc2c1)OCC3,4.1,-3.1,20.8*,-1.3,36.0,1.1
CCOC(=O)CCCCCC(=O)Nc1ccc2c(c1)C(=O)N([C@@H](C)CO)C[C@H](C)[C@H](CN(C)S(=O)(=O)c1ccc(OC)cc1)OCCCC[C@H](C)O2,·,7.0,9.5,4.6,·,8.1
COc1ccc(N(C(=O)c2snc(C(N)=O)c2N)C(C(=O)NC2CCCC2)c2ccc(F)cc2)c(OC)c1 (centres undefined),3.5,-7.8,-1.8,1.9,19.0,5.2
